According to ChEMBL document CHEMBL4251671, “Microporenic Acids A-G, Biofilm Inhibitors, and Antimicrobial Agents from the Basidiomycete Microporus Species” (J Nat Prod, 2018):
Converted amounts (≈) assume the structure as drawn. The source made the active and inactive calls. No cut-off for these calls is given here.

Assays:
Bacillus subtilis = assay: Antimicrobial activity against Bacillus subtilis DSM 10 by serial dilution method; type: functional
Outline: (§1)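 MIC by serial dilution in microtiter plates, in triplicate. YMG medium for yeasts and filamentous fungi, EBS for bacteria. Starting concentration 300 μg/mL.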

Micrococcus luteus = assay: Antimicrobial activity against Micrococcus luteus DSM 1790 by serial dilution method; type: functional; outline: as §1
Staphylococcus aureus [1] = assay: Antimicrobial activity against Staphylococcus aureus DSM 346 by serial dilution method; type: functional; outline: as §1
Mucor plumbeus = assay: Antimicrobial activity against Mucor plumbeus MUCL 49355 by serial dilution method; type: functional; outline: as §1
Yamadazyma tenuis = assay: Antimicrobial activity against Candida tenuis MUCL 29982 by serial dilution method; type: functional; outline: as §1
Wickerhamomyces anomalus = assay: Antimicrobial activity against Pichia anomala DSM 6766 by serial dilution method; type: functional; outline: as §1
KB 3-1 [2] = assay: Cytotoxicity against human KB 3.1 cells assessed as inhibition of cell growth at 37 ug/ml after 5 days by MTT assay; type: cell-based; conditions: kb 3-1, 120 h
L929 [3] = assay: Cytotoxicity against mouse L929 cells assessed as inhibition of cell growth at 37 ug/ml after 5 days by MTT assay; type: cell-based; conditions: l929, 120 h
Escherichia coli [4] = conditions: DSM 498
Staphylococcus aureus [5] = assay: Antimicrobial activity against Staphylococcus aureus DSM 1104 by serial dilution method; type: functional
Candida albicans [6] = assay: Antibiofilm activity against Candida albicans DSM 11225 preformed biofilm after 24 hrs by MTT assay; type: functional, organism-based
Outline: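 C. albicans set to 0.5 McFarland turbidity; biofilm preformed 4 h at 37 °C in SB broth, then treated with serially diluted compounds for a further 24 h at 37 °C. Dispersal read by MTT reduction. Triplicate, two repetitions; methanol as negative control.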

Staphylococcus aureus [7] = assay: Antibiofilm activity against Staphylococcus aureus DSM 1104 at 150 ug/ml after 24 hrs by crystal violet staining based assay relative to control; type: functional; conditions: DSM 1104, 24 h
Outline: (§2)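 S. aureus set to 0.5 McFarland turbidity and grown with serially diluted compounds in CASO broth with 4% glucose, 24 h, 37 °C. Biofilm stained with crystal violet 15 min, washed three times, dye extracted with dilute acetic acid, absorbance read at 550 nm. Two repeats of three parallel experiments; methanol as negative control.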

Staphylococcus aureus [8] = assay: Antibiofilm activity against Staphylococcus aureus DSM 1104 at 75 ug/ml after 24 hrs by crystal violet staining based assay relative to control; type: functional; conditions: DSM 1104, 24 h; outline: as §2
Staphylococcus aureus [9] = assay: Antibiofilm activity against Staphylococcus aureus DSM 1104 at 37 ug/ml after 24 hrs by crystal violet staining based assay relative to control; type: functional; conditions: DSM 1104, 24 h; outline: as §2
Staphylococcus aureus [10] = assay: Antibiofilm activity against Staphylococcus aureus DSM 1104 preformed biofilm after 24 hrs by crystal violet staining based assay; type: functional, organism-based
Outline: (§3)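 S. aureus set to 0.5 McFarland turbidity; biofilm preformed 24 h in CASO broth with 4% glucose, then exposed to compounds a further 24 h at 37 °C. Remaining biofilm quantified by crystal violet staining. Triplicate, two repetitions.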

KB 3-1 [11] = assay: Cytotoxicity against human KB 3.1 cells assessed as inhibition of cell growth after 5 days by MTT assay; type: cell-based; conditions: KB 3-1, 120 h
Outline: (§4)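 IC50 determined by the previously described in vitro cytotoxicity method against mouse fibroblast L929 and HeLa-derived KB-3.1 cells. Compounds were tested from a starting concentration of 37 μg/mL.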

Candida albicans [12] = assay: Antimicrobial activity against Candida albicans DSM 11225 by serial dilution method; type: functional
Staphylococcus aureus [13] = assay: Antibiofilm activity against Staphylococcus aureus DSM 1104 at 256 ug/ml after 24 hrs by crystal violet staining based assay relative to control; type: functional; conditions: DSM 1104, 24 h; outline: as §2
Staphylococcus aureus [14] = assay: Antibiofilm activity against Staphylococcus aureus DSM 1104 at 64 ug/ml after 24 hrs by crystal violet staining based assay relative to control; type: functional; conditions: DSM 1104, 24 h; outline: as §2
Staphylococcus aureus [15] = assay: Antibiofilm activity against Staphylococcus aureus DSM 1104 at 16 ug/ml after 24 hrs by crystal violet staining based assay relative to control; type: functional; conditions: DSM 1104, 24 h; outline: as §2
Staphylococcus aureus [16] = assay: Antibiofilm activity against Staphylococcus aureus DSM 1104 preformed biofilm at 256 ug/ml after 24 hrs by crystal violet staining based assay relative to control; type: functional; conditions: DSM 1104, 24 h; outline: as §3
Staphylococcus aureus [17] = assay: Antibiofilm activity against Staphylococcus aureus DSM 1104 preformed biofilm at 128 ug/ml after 24 hrs by crystal violet staining based assay relative to control; type: functional; conditions: DSM 1104, 24 h; outline: as §3
Staphylococcus aureus [18] = assay: Antibiofilm activity against Staphylococcus aureus DSM 1104 preformed biofilm at 64 ug/ml after 24 hrs by crystal violet staining based assay relative to control; type: functional; conditions: DSM 1104, 24 h; outline: as §3
Candida albicans [19] = assay: Antibiofilm activity against Candida albicans DSM 11225 preformed biofilm at 16 ug/ml after 24 hrs by MTT assay relative to control; type: functional; conditions: DSM 11225, 24 h
Candida albicans [20] = assay: Antibiofilm activity against Candida albicans DSM 11225 preformed biofilm at 8 ug/ml after 24 hrs by MTT assay relative to control; type: functional; conditions: DSM 11225, 24 h
Staphylococcus aureus [21] = assay: Antibiofilm activity against Staphylococcus aureus DSM 1104 after 24 hrs by crystal violet staining based assay; type: functional, organism-based; outline: as §2
Staphylococcus aureus [22] = assay: Antibiofilm activity against Staphylococcus aureus DSM 1104 at 128 ug/ml after 24 hrs by crystal violet staining based assay relative to control; type: functional; conditions: DSM 1104, 24 h; outline: as §2
L929 [23] = assay: Cytotoxicity against mouse L929 cells assessed as inhibition of cell growth after 5 days by MTT assay; type: cell-based; conditions: L929, 120 h; outline: as §4
Escherichia coli [24] = assay: microbe, parasite or virus in culture; conditions: DSM 498

Compound	MIC (Bacillus subtilis)	MIC (Micrococcus luteus) [µg/mL]	MIC (Staphylococcus aureus [1])	MIC (Mucor plumbeus)	MIC (Yamadazyma tenuis)	MIC (Wickerhamomyces anomalus)	Activity (KB 3-1 [2])	Activity (L929 [3])	MIC (Escherichia coli [4])	MIC (Staphylococcus aureus [5]) [µg/mL]	further results
C/C(=C\CC/C(C)=C/CC/C(C)=C/CC/C(C)=C/CO[C@@H](C(=O)O)[C@H](CC(=O)O)C(=O)O)CO	37.5 µg/mL (≈ 78 µM)	18.8 (≈ 39 µM)	75 µg/mL (≈ 156 µM)	75 µg/mL (≈ 156 µM)	37.5 µg/mL (≈ 78 µM)	inactive	Non-Toxic	Non-Toxic	inactive	–	–
CC(C)=CCC[C@@](C)(O)[C@@H](O)CC/C(C)=C/CC/C(C)=C/CO[C@@H](C(=O)O)[C@H](CC(=O)O)C(=O)O	inactive	–	inactive	inactive	inactive	inactive	Non-Toxic	Non-Toxic	inactive	–	–
C=C1C(=O)O[C@@H](C)[C@@H]1O	–	–	–	–	–	–	–	–	–	150 (≈ 1170 µM)	Activity (Candida albicans [6]): inactive; inhibition at 150 µg/mL (Staphylococcus aureus [7]): 99%; inhibition at 75 µg/mL (Staphylococcus aureus [8]): 92%; inhibition at 37 µg/mL (Staphylococcus aureus [9]): 85%; Activity (Staphylococcus aureus [10]): inactive
C[C@@H]1CO[C@H]2[C@@H]1CC[C@H](C)[C@]21C=C(CO)CC1	300 µg/mL (≈ 1270 µM)	75 (≈ 317 µM)	inactive	75 µg/mL (≈ 317 µM)	inactive	inactive	Non-Toxic	Non-Toxic	inactive	–	–
CC(C)=CCC/C(C)=C/CC/C(C)=C/CC/C(C)=C/CO[C@@H](C(=O)O)[C@H](CC(=O)O)C(=O)O	300 µg/mL (≈ 646 µM)	37.5 (≈ 80.7 µM)	300 µg/mL (≈ 646 µM)	75 µg/mL (≈ 161 µM)	300 µg/mL (≈ 646 µM)	–	–	Non-Toxic	inactive	> 256	MIC (Wickerhamomyces anomalus; Hansenula anomala): 150 µg/mL (≈ 323 µM); IC50 (KB 3-1 [11]): 6 µM; MIC (Candida albicans [12]): 64 µg/mL (≈ 138 µM); inhibition at 256 µg/mL (Staphylococcus aureus [13]): 86%; inhibition at 64 µg/mL (Staphylococcus aureus [14]): 54%; inhibition at 16 µg/mL (Staphylococcus aureus [15]): 28%; inhibition at 256 µg/mL (Staphylococcus aureus [16]): 49%; inhibition at 128 µg/mL (Staphylococcus aureus [17]): 37%; inhibition at 64 µg/mL (Staphylococcus aureus [18]): 1.5%; inhibition at 16 µg/mL (Candida albicans [19]): 72%; inhibition at 8 µg/mL (Candida albicans [20]): 52%; Activity (Staphylococcus aureus [21]): Dose-dependent effect
C/C(=C\CC/C(C)=C/CO[C@@H](C(=O)O)[C@H](CC(=O)O)C(=O)O)CC/C=C(\C)CC[C@H](O)C(C)(C)O	inactive	300 (≈ 602 µM)	inactive	300 µg/mL (≈ 602 µM)	inactive	inactive	Non-Toxic	Non-Toxic	inactive	–	–
C/C(=C\CC/C(C)=C/CO[C@@H](C(=O)O)[C@H](CC(=O)O)C(=O)O)CC/C=C(\C)CC/C=C(\C)C(=O)O	inactive	75 (≈ 152 µM)	inactive	inactive	inactive	inactive	Non-Toxic	Non-Toxic	inactive	–	–
COC(=O)C[C@H](C(=O)O)[C@@H](OC/C=C(\C)CC/C=C(\C)CC/C=C(\C)CCC=C(C)C)C(=O)O	300 µg/mL (≈ 627 µM)	37.5 (≈ 78.3 µM)	300 µg/mL (≈ 627 µM)	150 µg/mL (≈ 313 µM)	inactive	inactive	Non-Toxic	Non-Toxic	inactive	> 256	inhibition at 256 µg/mL (Staphylococcus aureus [13]): 86%; inhibition at 64 µg/mL (Staphylococcus aureus [14]): 11%; inhibition at 128 µg/mL (Staphylococcus aureus [22]): 38%; Activity (Staphylococcus aureus [21]): Dose-dependent effect
C/C(=C\c1csc(C)n1)[C@@H]1C[C@@H]2O[C@]2(C)CCC[C@H](C)[C@H](O)[C@@H](C)C(=O)C(C)(C)[C@@H](O)CC(=O)O1 [PATUPILONE]	–	–	–	–	–	–	–	–	–	–	IC50 (L929 [23]): 0.0014 µM
O=C(O)c1cn(C2CC2)c2cc(N3CCNCC3)c(F)cc2c1=O [CIPROFLOXACIN]	2.3 µg/mL (≈ 6.94 µM)	–	–	–	–	–	–	–	–	–	MIC (Escherichia coli [24]): 2.3 µg/mL (≈ 6.94 µM)
CC(C)=CCC/C(C)=C/CC/C(C)=C/CO[C@@H](C(=O)O)[C@H](CC(=O)O)C(=O)O	18.8 µg/mL (≈ 47.4 µM)	9.4 (≈ 23.7 µM)	150 µg/mL (≈ 378 µM)	75 µg/mL (≈ 189 µM)	37.5 µg/mL (≈ 94.6 µM)	inactive	Non-Toxic	Non-Toxic	inactive	–	–
CN(C)[C@@H]1C(=O)C(C(N)=O)=C(O)[C@@]2(O)C(=O)C3=C(O)c4c(O)cccc4[C@@](C)(O)[C@H]3[C@H](O)[C@@H]12	–	8.3 (≈ 18 µM)	1 µg/mL (≈ 2.17 µM)	–	–	–	–	–	–	1 (≈ 2.17 µM)	–
NYSTATIN	–	–	–	9.4 µg/mL	16.7 µg/mL	16.7 µg/mL	–	–	–	–	MIC (Candida albicans [12]): 16.7 µg/mL
